Read-outs that look alike come from different tables or passages of the source.
Experiments:
[1] = Free calcium concentration in bath medium by calcium ion selective electrode; type: physicochemical; conditions: agonist concentrations above 100 µM; Mg^2+-free buffer, Ca^2+ fixed at 950 µM
Outline: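 Free Ca2+ read with a Ca2+-selective electrode. Mg2+-free buffer: 147 mM NaCl, 3 mM KCl, 10 mM glucose, 10 mM HEPES, pH 7.35, with 0.95 mM Ca2+. ATP or BzATP at 0, 1, 3.2, 10, 32, 100 and 320 µM, diluted from 10 mM aqueous stocks. Millivolt readings converted using a semilogarithmic standard curve. Means of three experiments.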

rat P2X7R = molecular target: T1, rat P2X7R (Rattus norvegicus, UniProt Q64663); type: cell-based
T1 sequence (Q64663 1-595): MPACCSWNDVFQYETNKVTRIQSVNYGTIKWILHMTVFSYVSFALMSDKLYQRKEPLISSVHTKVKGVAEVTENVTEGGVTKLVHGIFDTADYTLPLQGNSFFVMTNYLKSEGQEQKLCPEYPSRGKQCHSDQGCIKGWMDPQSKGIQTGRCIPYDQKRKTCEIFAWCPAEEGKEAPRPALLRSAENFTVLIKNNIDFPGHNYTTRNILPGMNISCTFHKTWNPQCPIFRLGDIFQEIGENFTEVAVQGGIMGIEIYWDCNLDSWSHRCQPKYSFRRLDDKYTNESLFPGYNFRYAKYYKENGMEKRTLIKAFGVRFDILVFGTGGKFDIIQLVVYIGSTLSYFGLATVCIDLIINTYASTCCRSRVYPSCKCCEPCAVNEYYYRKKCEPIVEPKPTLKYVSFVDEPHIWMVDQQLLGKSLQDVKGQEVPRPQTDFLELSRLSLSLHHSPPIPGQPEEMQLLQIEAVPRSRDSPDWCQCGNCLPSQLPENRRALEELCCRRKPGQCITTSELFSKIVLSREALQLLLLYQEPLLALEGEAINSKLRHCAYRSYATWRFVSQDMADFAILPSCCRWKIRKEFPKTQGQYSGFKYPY

rP2X7R-H130A mutant = type: cell-based, rat; conditions: 100 µM BzATP; 10 mM Ca^2+ vs Ca^2+-deficient medium
Outline: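 Rat P2X7R-H130A mutant transfected into HEK293 cells (2 µg DNA, Lipofectamine 2000, serum-free Opti-MEM 4.5 h, then 24–48 h), replated 2–10 h, EGFP-positive cells chosen. Whole-cell patch clamp at room temperature, −60 mV hold. Pipette: 145 mM NaCl, 10 mM EGTA, 10 mM HEPES, pH 7.35. Bath: Krebs-Ringer-like, 1 mM MgCl2, pH 7.35. 100 µM BzATP given in Ca2+-deficient or 10 mM Ca2+ medium. Four experiments, mean ± SEM.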

Compound: 2’(3′)-O-4-benzoylbenzoyl)ATP [BzATP]
- free Ca^2+ concentration in presence of BzATP relative to ATP (higher) [1]: 2–3%

Compound: Clc1cccc(-c2nnnn2Cc2cccnc2)c1Cl [A438079]
- time for effect on receptor deactivation (rat P2X7R; 100 µM A438079 applied during washout of 100 µM BzATP, Ca^2+-containing and Ca^2+-deficient medium): ~0.8 s
- potency relative to ATP (rat P2X7R; higher potency than ATP at rat receptor): ~3,000 fold
- potency relative to BzATP (rat P2X7R; higher potency than BzATP at rat receptor): 200 fold
- current generated when applied alone (rat P2X7R; no agonist, unpublished data): did not generate any current
- IC50 (rat P2X7R; read-out: IC50, inhibition of current, cells stimulated with 32 µM BzATP): ~300 nM
- IC50 (rat P2X7R; read-out: IC50, reduction of peak amplitude of current, applied together with 3.2 mM ATP, estimated): ~1000 nM

Compound: [Ca+2] [Ca^2+, calcium]
- decrease in the peak amplitude of current (rP2X7R-H130A mutant): 15 fold
- rightward shift in agonist (ATP, BzATP) dose-response (rat P2X7R; naive receptors, 2-mM Ca^2+-containing vs Ca^2+-deficient medium, 1 mM Mg^2+): ~0.5 log units
